Key:
U-251 = test: Growth inhibition of human U251 cells at 10 uM after 48 hrs by sulforhodamine B assay; format: functional; conditions: U-251, 48 h, read-out: GI
Method in brief: (§1)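 Single-dose screen at 10 µM across the NCI 60 panel. Cells in RPMI 1640 with 5% FBS and 2 mM L-glutamine, plated at 5000–40,000/well and preincubated 24 h at 37 °C, 5% CO2. Drug in DMSO, 48 h exposure. Fixed with TCA, stained with SRB, A515 read. Percent growth is taken relative to untreated control, and inhibition is 100 minus growth.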

BT-549 = test: Growth inhibition of human BT549 cells at 10 uM after 48 hrs by sulforhodamine B assay; format: functional; conditions: BT-549, 48 h, read-out: GI
Method in brief: (§2)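 Single-dose NCI-60 prescreen at 10 µM for 48 h at 37 °C and 5% CO2, using cells grown in RPMI 1640 with 5% FBS and 2 mM glutamine. Protein was measured by SRB after TCA fixation: 10% final for adherent lines, 16% for suspension lines. Absorbance was read at 515 nm. Percent growth inhibition was obtained by subtracting percent growth from 100.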

MCF7 = test: Growth inhibition of human MCF7 cells at 10 uM after 48 hrs by sulforhodamine B assay; format: functional; conditions: MCF7, 48 h, read-out: GI; method in brief: as §1
A549 = test: Growth inhibition of human A549/ATCC cells at 10 uM after 48 hrs by sulforhodamine B assay; format: functional; conditions: A549, 48 h, read-out: GI; method in brief: as §2
UACC-62 = test: Growth inhibition of human UACC62 cells at 10 uM after 48 hrs by sulforhodamine B assay; format: functional; conditions: UACC-62, 48 h, read-out: GI; method in brief: as §1
UACC-257 = test: Growth inhibition of human UACC257 cells at 10 uM after 48 hrs by sulforhodamine B assay; format: functional; conditions: UACC-257, 48 h, read-out: GI; method in brief: as §1
HCT-15 = test: Growth inhibition of human HCT15 cells at 10 uM after 48 hrs by sulforhodamine B assay; format: functional; conditions: HCT-15, 48 h, read-out: GI
Method in brief: (§3)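 NCI-60 one-dose primary screen at a single 10 µM concentration. Cells in RPMI 1640 with 5% FBS, preincubated 24 h at 37 °C, 5% CO2. Drug exposure 48 h, then TCA fixation, SRB staining and absorbance at 515 nm. Percent growth calculated against time-zero and untreated control wells, then converted to percent growth inhibition.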

PC-3 = test: Growth inhibition of human PC3 cells at 10 uM after 48 hrs by sulforhodamine B assay; format: functional; conditions: PC-3, 48 h, read-out: GI; method in brief: as §1
HT-29 = test: Growth inhibition of human HT-29 cells at 10 uM after 48 hrs by sulforhodamine B assay; format: functional; conditions: HT-29, 48 h, read-out: GI; method in brief: as §3
IGROV-1 = test: Growth inhibition of human IGROV1 cells at 10 uM after 48 hrs by sulforhodamine B assay; format: functional; conditions: IGROV-1, 48 h, read-out: GI; method in brief: as §1
OVCAR-4 = test: Growth inhibition of human OVCAR4 cells at 10 uM after 48 hrs by sulforhodamine B assay; format: functional; conditions: OVCAR-4, 48 h, read-out: GI; method in brief: as §1
NCI-H522 = test: Growth inhibition of human NCI-H522 cells at 10 uM after 48 hrs by sulforhodamine B assay; format: functional; conditions: NCI-H522, 48 h, read-out: GI; method in brief: as §1
OVCAR-3 = test: Growth inhibition of human OVCAR3 cells at 10 uM after 48 hrs by sulforhodamine B assay; format: functional; conditions: OVCAR-3, 48 h, read-out: GI; method in brief: as §1
SNB-19 = test: Growth inhibition of human SNB19 cells at 10 uM after 48 hrs by sulforhodamine B assay; format: functional; conditions: SNB-19, 48 h, read-out: GI; method in brief: as §1
[1] = Oral bioavailability in human; format: ADME, organism-based; conditions: in silico prediction
786-0 = test: Growth inhibition of human 786-0 cells at 10 uM after 48 hrs by sulforhodamine B assay; format: functional; conditions: 786-0, 48 h, read-out: GI; method in brief: as §2
RXF 393 = test: Growth inhibition of human RXF393 cells at 10 uM after 48 hrs by sulforhodamine B assay; format: functional; conditions: RXF 393, 48 h, read-out: GI; method in brief: as §1
RPMI-8226 = test: Growth inhibition of human RPMI8226 cells at 10 uM after 48 hrs by sulforhodamine B assay; format: functional; conditions: RPMI-8226, 48 h, read-out: GI; method in brief: as §1
MDA-MB-435 = test: Growth inhibition of human MDA-MB-435 cells at 10 uM after 48 hrs by sulforhodamine B assay; format: functional; conditions: MDA-MB-435, 48 h, read-out: GI; method in brief: as §1
DU-145 = test: Growth inhibition of human DU145 cells at 10 uM after 48 hrs by sulforhodamine B assay; format: functional; conditions: DU-145, 48 h, read-out: GI; method in brief: as §2
T47D = test: Growth inhibition of human T47D cells at 10 uM after 48 hrs by sulforhodamine B assay; format: functional; conditions: read-out: GI; method in brief: as §1
LOX IMVI = test: Growth inhibition of human LOXIMVI cells at 10 uM after 48 hrs by sulforhodamine B assay; format: functional; conditions: read-out: GI; method in brief: as §1
NCI-H226 = test: Growth inhibition of human NCI-H226 cells at 10 uM after 48 hrs by sulforhodamine B assay; format: functional; conditions: NCI-H226, 48 h, read-out: GI; method in brief: as §1
A498 = test: Growth inhibition of human A498 cells at 10 uM after 48 hrs by sulforhodamine B assay; format: functional; conditions: A498, 48 h, read-out: GI; method in brief: as §2
[2] = Growth inhibition of human Hs 578T cells at 10 uM after 48 hrs by sulforhodamine B assay; format: functional; conditions: read-out: GI; method in brief: as §3
[3] = Growth inhibition of human NCI-ADR-RES cells at 10 uM after 48 hrs by sulforhodamine B assay; format: functional; conditions: read-out: GI; method in brief: as §1
M14 = test: Growth inhibition of human M14 cells at 10 uM after 48 hrs by sulforhodamine B assay; format: functional; conditions: M14, 48 h, read-out: GI; method in brief: as §1

| SMILES | inhibition of growth at 10 µM (BT-549) | inhibition of growth at 10 µM (MCF7) | inhibition of growth at 10 µM (A549) | inhibition of growth at 10 µM (UACC-62) | inhibition of growth at 10 µM (UACC-257) | inhibition of growth at 10 µM (HCT-15) | inhibition of growth at 10 µM (PC-3) | inhibition of growth at 10 µM (HT-29) | inhibition of growth at 10 µM (IGROV-1) | inhibition of growth at 10 µM (OVCAR-4) | inhibition of growth at 10 µM (NCI-H522) | inhibition of growth at 10 µM (OVCAR-3) | inhibition of growth at 10 µM (SNB-19) | bioavailability [1] | inhibition of growth at 10 µM (786-0) | inhibition of growth at 10 µM (RXF 393) | inhibition of growth at 10 µM (RPMI-8226) | inhibition of growth at 10 µM (MDA-MB-435) | inhibition of growth at 10 µM (DU-145) | inhibition of growth at 10 µM (T47D) | further results |
| --- | --- | --- | --- | --- | --- | --- | --- | --- | --- | --- | --- | --- | --- | --- | --- | --- | --- | --- | --- | --- | --- |
| O=C(NS(=O)(=O)c1ccc2nc(-c3ccccc3)c(-c3ccccc3)nc2c1)c1ccccc1 | 7.67% | 22.9% | 21.1% | 19.6% | 15.2% | 44.9% | 41.9% | 48.4% | 16.5% | 16.5% | 23.5% | 19.2% | 22% | 100% | 16.5% | 39.1% | 58.5% | 12.9% | 6.85% | 57.5% | inhibition of growth at 10 µM (U-251): 21.6%; inhibition of growth at 10 µM (LOX IMVI): 20.5%; inhibition of growth at 10 µM (NCI-H226): 62%; inhibition of growth at 10 µM (A498): 42.2%; inhibition of growth at 10 µM [2]: 17%; inhibition of growth at 10 µM [3]: 27.5%; inhibition of growth at 10 µM (M14): 2.45% |
| O=S(=O)(Nc1cccc2ccccc12)c1ccc2nc(-c3ccccc3)c(-c3ccccc3)nc2c1 | 32.6% | 23% | 15.3% | 28.9% | 21.7% | 34.3% | 41.8% | 82.5% | 1.78% | 31.2% | 47.8% | 30.9% | 9.78% | 100% | 4.34% | 48.6% | 44.3% | 20.4% | 10.9% | 49.4% | inhibition of growth at 10 µM (U-251): 7.23%; inhibition of growth at 10 µM (LOX IMVI): 32.9%; inhibition of growth at 10 µM (NCI-H226): 44%; inhibition of growth at 10 µM (A498): 31.9%; inhibition of growth at 10 µM [2]: 24%; inhibition of growth at 10 µM [3]: 22.6%; inhibition of growth at 10 µM (M14): 2.23% |
| COc1ccccc1NS(=O)(=O)c1ccc2nc(-c3ccccc3)c(-c3ccccc3)nc2c1 | 55.1% | 31.8% | 36.5% | 23.4% | 18.9% | 44.7% | 52.8% | 63.9% | 11.8% | 30% | 28.8% | 13.5% | 41.9% | 100% | 41.5% | 70.7% | 65.7% | 22.5% | 18.9% | 63.9% | inhibition of growth at 10 µM (LOX IMVI): 23.3%; inhibition of growth at 10 µM (NCI-H226): 69.9%; inhibition of growth at 10 µM (A498): 42.8%; inhibition of growth at 10 µM [2]: 33.2%; inhibition of growth at 10 µM [3]: 41%; inhibition of growth at 10 µM (M14): 26% |
| NC(=S)NNS(=O)(=O)c1ccc2nc(-c3ccccc3)c(-c3ccccc3)nc2c1 | 1.83% | 18.9% | 34.7% | 24.3% | 8.83% | 29.9% | 34.6% | 30.8% | 8.83% | 16.5% | 13.7% | 1.84% | 14.8% | 81.4% | 2.34% | 29.2% | 46.4% | 11.1% | 2.73% | 42.6% | inhibition of growth at 10 µM (U-251): 26.8%; inhibition of growth at 10 µM (LOX IMVI): 11.2%; inhibition of growth at 10 µM (NCI-H226): 52.9%; inhibition of growth at 10 µM (A498): 26.8%; inhibition of growth at 10 µM [2]: 6.63%; inhibition of growth at 10 µM [3]: 11.9%; inhibition of growth at 10 µM (M14): 4.23% |
| CC(=S)NS(=O)(=O)c1ccc2nc(-c3ccccc3)c(-c3ccccc3)nc2c1 | 2.74% | 11.8% | 7.74% | 20.7% | 2.23% | 26.2% | 33.9% | 21.5% | 14.8% | 13.4% | 3.73% | 1.94% | 2.12% | 94.7% | 2.83% | 14.5% | 39.6% | 4.73% | 2.63% | 40.6% | inhibition of growth at 10 µM (U-251): 10.3%; inhibition of growth at 10 µM (LOX IMVI): 12.2%; inhibition of growth at 10 µM (NCI-H226): 53.6%; inhibition of growth at 10 µM (A498): 22.7%; inhibition of growth at 10 µM [2]: 20.8%; inhibition of growth at 10 µM [3]: 8.63%; inhibition of growth at 10 µM (M14): 2.85% |
